Results on 12 compounds are retold here after ChEMBL document CHEMBL1153965, “Inhibitors of hepatitis C virus NS3/4A: alpha-ketoamide based macrocyclic inhibitors” (Bioorg Med Chem Lett, 2009).

Series [1] in a line: Cytotoxicity against human HuH7 cells. It counts as cell-based, Huh-7.
The test system of series [2] is Hepatitis C virus. As to the kind of experiment: Antiviral activity against HCV replication infected in human HuH7 cells after 96 hrs by replicon assay in presence of 10% FCS. Format: functional, organism-based, Hepacivirus hominis, Huh-7. A digest of the protocol:
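Compounds incubated with replicon cells at 37 °C for 96 h in medium containing 10% FCS, with inhibition of replication read out to give EC50.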
A general note: Replicon systems follow genome replication, usually without infectious particles.

Series [3] can be described thus: Inhibition of full length HCV NS3/4A protease by TRF assay. Also on record: species or system Hepacivirus hominis.
The nature of series [4]: AUC (0 to infinity) in Wistar rat plasma at 5 mg/kg, po. Also on record: time infinity, dose 5 mg/kg, route oral. It counts as ADME, organism-based. A digest of the protocol: (§1)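 Male Wistar rats dosed orally at 5 mg/kg in PEG 400 vehicle, with plasma exposure measured. Values are geometric means from 3 animals.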
Series [5] is described as follows: Drug level in Wistar rat liver at 5 mg/kg, po after 4 hrs. As to conditions: read-out: Drug uptake. It counts as ADME, organism-based. Also on record: dose 5 mg/kg, route oral.
Series [6] relates to Hepatitis C virus. Description: Antiviral activity against HCV replication infected in human HuH7 cells after 48 hrs by replicon assay in presence of 2% FCS. As to conditions: Huh-7, 48 h.
Series [7] can be described thus: Oral bioavailability in Wistar rat at 5 mg/kg. Format: ADME, organism-based. As to conditions: in vivo.
The subject of series [8] is Hepatitis C virus. As to the kind of experiment: Antiviral activity against HCV replication infected in human HuH7 cells after 72 hrs by replicon assay in presence of 5% FCS. As to conditions: Huh-7, 72 h.
Series [9] is described as follows: Cmax in Wistar rat at 5 mg/kg, po. Format: ADME, organism-based. Also on record: dose 5 mg/kg, route oral. The following applies: in vivo. Summed up:
as §1

The structures appear in SMILES notation.

As usually defined, the CC50 is the concentration that lowers cell viability or growth by half. Low values mean harm at low concentration, high ones better tolerance by the cells. One may read the EC50 as the concentration giving half of the maximal effect. A word on the Ki: it is a dissociation constant, usually derived from enzyme kinetics or from competition with a known ligand. Lower therefore signals a stronger hold on the target. As to `CCC[C@H](NC(=O)[C@@H]1C[C@@H]2CN1C(=O)[C@H](C(C)(C)C)NC(=O)OCCCCCCc1cccc3c1CN(C3)C(=O)O2)C(=O)C(=O)NCc1ccccc1`, the CC50 in series [1] is more than 50 µM. Besides, the EC50 in series [2] (Hepatitis C virus, Huh-7, 96 h) worked out at 1.32 µM. Further, the affinity in [3], expressed as Ki, was 0.242 µM.
On the same counts, the results for `CCC(C)NC(=O)C(=O)C(CC(F)F)NC(=O)[C@@H]1C[C@@H]2CN1C(=O)[C@H](C(C)(C)C)NC(=O)OCCCCCCc1cccc3c1CN(C3)C(=O)O2` (single isomer, unassigned; diastereomer 1) are more than 50 µM, more than 12.5 µM and 2.4 µM.
In turn, `CCC[C@H](NC(=O)[C@@H]1C[C@@H]2CN1C(=O)[C@H](C(C)(C)C)NC(=O)OCCCCCCc1cccc3c1CN(C3)C(=O)O2)C(=O)C(=O)NC1CCCC1` registered a CC50 in series [1] of more than 50 µM. Further, the concentration for a half-maximal effect (EC50) in series [2] (Hepatitis C virus, Huh-7, 96 h) worked out at 1.05 µM. Besides, the Ki in series [3] was 0.078 µM.
`CCC[C@H](NC(=O)[C@@H]1C[C@@H]2CN1C(=O)[C@H](C(C)(C)C)NC(=O)OCCCCCCc1cccc3c1CN(C3)C(=O)O2)C(=O)C(=O)NCc1ccccn1`: the CC50 in [1] was more than 50 µM. Moreover, the EC50 in series [2] (Hepatitis C virus, Huh-7, 96 h) is 0.79 µM. Besides, in series [3], the Ki was 0.176 µM.
Compound `CCC[C@H](NC(=O)[C@@H]1C[C@@H]2CN1C(=O)[C@H](C(C)(C)C)NC(=O)OCCCCCCc1cccc3c1CN(C3)C(=O)O2)C(=O)C(=O)NC1CCC1` showed a half-maximal cytotoxic concentration (CC50) in [1] of more than 50 µM. Also, the EC50 in [2] (Hepatitis C virus, Huh-7, 96 h) was 0.94 µM. The same compound had a Ki in series [3] of 0.14 µM.
The matching figures for `CCC[C@H](NC(=O)[C@@H]1C[C@@H]2CN1C(=O)[C@H](C(C)(C)C)NC(=O)OCCCCCc1cccc3c1CN(C3)C(=O)O2)C(=O)C(=O)NC1CC1`: more than 50 µM, 0.6 µM and 0.083 µM.
As to `CCC(C)NC(=O)C(=O)C(CC(F)F)NC(=O)[C@@H]1C[C@@H]2CN1C(=O)[C@H](C(C)(C)C)NC(=O)OCCCCCCc1cccc3c1CN(C3)C(=O)O2` (single isomer, unassigned; diastereomer 2), the EC50 in series [2] (huh-7) was more than 6.25 µM. Moreover, in [3], the Ki is more than 2.9 µM.
In turn, `CCC[C@H](NC(=O)[C@@H]1C[C@@H]2CN1C(=O)[C@H](C(C)(C)C)NC(=O)OCCCCCCc1cccc3c1CN(C3)C(=O)O2)C(=O)C(=O)NC(C)CC` (stereo not given in full) showed a CC50 in series [1] of more than 50 µM. In addition, in series [2] (Hepatitis C virus, Huh-7, 96 h), the EC50 is 0.52 µM. Further, the Ki in series [3] worked out at 0.066 µM.
Usually AUC(0-inf) stands for total exposure, with the tail of the curve extrapolated. Higher therefore signals more exposure. A word on the bioavailability: it is the share of a dose that reaches the circulation, judged against a reference dose that is usually intravenous. `CCC[C@H](NC(=O)[C@@H]1[C@H]2CCC[C@H]2CN1C(=O)[C@@H](NC(=O)[C@@H](NC(=O)c1cnccn1)C1CCCCC1)C(C)(C)C)C(=O)C(=O)NC1CC1` [TELAPREVIR]: in [4], the AUC(0-inf) came out at 1540 nM·h. Besides, in series [1], the CC50 was more than 50 µM. Besides, the concentration at 4 h in series [5] was found to be 0.81 µM. In addition, the EC50 turned out to be 1.6 µM in series [2] (Hepatitis C virus, Huh-7, 96 h) and 0.354 µM in series [6]. Moreover, the affinity in [3] corresponds to a Ki of 0.11 µM. The compound also registered a bioavailability in [7] of 34.8%.
The Cmax is the peak of the concentration-time curve. With `CC(C)(C)NC(=O)N[C@H](C(=O)N1C[C@H]2[C@@H]([C@H]1C(=O)NC(CC1CCC1)C(=O)C(N)=O)C2(C)C)C(C)(C)C` (stereo not given in full) [BOCEPREVIR], the AUC(0-inf) in [4] stood at 210 nM·h. This compound also returned a CC50 in series [1] of more than 50 µM. Moreover, the half-maximal effective concentration (EC50) in series [8] was determined as 0.2 µM. The compound further yielded an inhibitory constant (Ki) in [3] of 0.035 µM. The bioavailability in series [7] amounted to 3.5%. Besides, in series [9], the Cmax amounted to 0.13 µM.
`C=CCNC(=O)C(=O)[C@H](CCC)NC(=O)[C@@H]1C[C@@H]2CN1C(=O)[C@H](C(C)(C)C)NC(=O)OCCCCCCc1cccc3c1CN(C3)C(=O)O2`: in series [4], the AUC(0-inf) worked out at 580 nM·h. In addition, in series [1], the CC50 is more than 50 µM. Besides, in series [5], the concentration at 4 h was 0.48 µM. Further, the EC50 in series [2] (Hepatitis C virus, Huh-7, 96 h) was determined as 0.55 µM. The compound also had a Ki in series [3] of 0.071 µM. In series [9], this compound yielded a Cmax of 0.16 µM.
The compound `CCC[C@H](NC(=O)[C@@H]1C[C@@H]2CN1C(=O)[C@H](C(C)(C)C)NC(=O)OCCCCCCc1cccc3c1CN(C3)C(=O)O2)C(=O)C(=O)NC(C)c1ccccc1` (stereo not given in full) registered a CC50 in [1] of more than 50 µM. The EC50 in [2] (Hepatitis C virus, Huh-7, 96 h) is more than 0.5 µM. Moreover, the Ki in [3] was 0.14 µM.
